Only some compounds are listed: those with a hit (about 1% of all), similar ones and a draw of the others.
Fam108B inh = counter-screen for RBBP9 inhibitors: inhibitors of mouse Fam108B; recombinant Fam108B, FP-Rh probe fluorescence polarization; inhibition, % at 9.51 µM; 300,000 tested, 0.33% active; AID 1947;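 active = inhibition above the screen mean inhibition plus 3 SD, computed separately per campaign, cut at about 18% in these data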;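 also: inhibitors lower polarization as less probe binds the enzyme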
PME-1 inh = PME-1 (human) inhibition; 320,000 tested, 0.53% active; recombinant PME-1, FP-Rh probe fluorescence polarization; inhibition, % at 5.9 µM; Q9Y570;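 active = inhibition above the campaign mean of all compounds plus 3 SD, cut at about 26% in these data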;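 also: competitive labeling of PME-1 active site by serine hydrolase directed probe; inhibitors block probe labeling so polarization falls and inhibition rises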
LYPLA1 counter = blocks human lysophospholipase 1, a PME1 counter-screen; 320,000 tested, 0.16% active; recombinant LYPLA1, FP-Rh probe fluorescence polarization; inhibition, % at 5.9 µM; AID 2174;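 active = inhibition above the mean of all tested compounds plus 3 SD, set per campaign, cut at about 14% in these data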;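 also: inhibitors block serine hydrolase probe labeling of LYPLA1 so polarization falls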
Target sequence (O75608 whole entry, looked up): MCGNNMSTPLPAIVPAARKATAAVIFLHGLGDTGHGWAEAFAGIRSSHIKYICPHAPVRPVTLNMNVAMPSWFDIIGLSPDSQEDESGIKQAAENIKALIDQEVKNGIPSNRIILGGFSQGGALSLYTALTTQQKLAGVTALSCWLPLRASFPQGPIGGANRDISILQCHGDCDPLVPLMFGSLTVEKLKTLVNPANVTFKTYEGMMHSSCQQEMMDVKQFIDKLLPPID
proCasp7 act = counter-screen for procaspase-3 activators: activators of human procaspase-7 | P55210 | recombinant procaspase-7, Ac-DEVD-pNA absorbance 405 nm; D23A/D198A/D206A triple mutant, cannot self-cleave; scale: DMSO 0, 5 µM enzyme 100 | activation, % at 8.5 µM | 330,000 tested, 0.093% active | AID 463210;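 active = percent activation above the screen-wide mean plus 3 SD, cut at about 25% in these data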
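Assay system – Uncleavable procaspase-7 mutant enzyme · Quantity – 2 µM procaspase-7 mutant as dispensed · Times – 1 h preincubation, 2 h reaction · Dosing – single nominal 8.5 µM compound dose, 0.8% DMSO final · Buffer or medium – Zinc-free 50 mM HEPES buffer, pH 7.4, with NaCl and Triton X-100 · Detection – Epi-absorbance of released pNA at 405 nm, two timepoints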
proCasp3 act = activators of human procaspase-3. activation, % at 8.5 µM. 330,000 tested, 0.11% active. recombinant procaspase-3 D3A, Ac-DEVD-pNA absorbance 405 nm. P42574. AID 463141;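 active = activation above the mean of all tested compounds plus 3 SD, cut at about 21% in these data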
Target sequence (P42574 whole entry D9A/D28A/D175A): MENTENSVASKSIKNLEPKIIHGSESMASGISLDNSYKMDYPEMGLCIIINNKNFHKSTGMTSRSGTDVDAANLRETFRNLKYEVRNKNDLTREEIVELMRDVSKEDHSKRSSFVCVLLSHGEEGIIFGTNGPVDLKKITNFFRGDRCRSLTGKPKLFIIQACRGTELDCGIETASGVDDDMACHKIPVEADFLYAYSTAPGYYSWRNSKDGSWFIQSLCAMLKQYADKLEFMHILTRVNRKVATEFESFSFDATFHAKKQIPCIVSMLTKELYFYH
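Assay system: Autoprocessing-dead procaspase-3 D3A mutant enzyme; also added: Ac-DEVD-pNA; doses: one concentration, 8.5 µM nominal, 0.8% DMSO; times: 1 h compound preincubation, 2 h substrate hydrolysis at 25 °C; technique: 405 nm absorbance of p-nitroaniline, reads at 0 and 120 min; measure: % activation between DMSO and enzyme-spiked controls; repeats: single replicate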
LYPLA2 counter = LYPLA2 (human) inhibition in PME1 counter-screen. recombinant LYPLA2, FP-Rh probe fluorescence polarization. inhibition, % at 5.9 µM. 320,000 tested, 0.38% active. O95372;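 active = inhibition above the screen-wide mean plus 3 SD, limit set per campaign, cut at about 26% in these data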
Fam108b confirm = confirmation of mouse Fam108b serine hydrolase inhibitors. shares compounds with Fam108B inh. recombinant Fam108b, FP-Rh probe fluorescence polarization. inhibition, % at 9.51 µM. 930 tested, 44% active. AID 1978;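 active = inhibition above a limit from the primary screen, the mean over all compounds plus 3 SD, cut at about 19% in these data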;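 also: inhibitors free the probe so polarization falls as inhibition rises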
Fam108b inh = mouse ABHD17B inhibition; inhibition, % at 20 µM; shares compounds with Fam108B inh; recombinant Fam108b, gel-based ABPP, fluorophosphonate probe; 260 tested, 44% active; AID 588649; in the data active = inhibition above about 40%
A number is an active result; – = inactive; · = no result shown; + = active, no number.

SMILES	Fam108B inh	PME-1 inh	LYPLA1 counter	proCasp7 act	proCasp3 act	LYPLA2 counter	Fam108b confirm	others
Nc1ccc(C#Cc2ccc3sc4ccccc4c(=O)c3c2)cc1	22.2	–	–	–	–	–	–
N#C/C(=C/c1ccc(O)c(O)c1)c1nc2ccccc2[nH]1	26.6	28.7	–	–	–	–	29.3
O=C(O)c1cccc(Oc2ccc([N+](=O)[O-])cc2)c1	–	–	–	–	–	–	·
CCOC(=O)c1c(O)cc(C)[nH]c1=O	–	–	–	–	–	–	·
O=C(O)c1cc(O)c2c(c1)[C@@H]([C@H]1c3cc(C(=O)O)cc(O)c3C(=O)c3c(O[C@@H]4O[C@H](CO)[C@@H](O)[C@H](O)[C@H]4O)cccc31)c1cccc(OC3O[C@H](CO)[C@@H](O)[C@H](O)[C@H]3O)c1C2=O (stereo not given in full)	99	74	28	–	–	90	116
O=C(NNc1c2ccccc2nc2ccccc12)c1ccccc1Cl	–	–	–	–	–	–	·
CCOC(=O)c1sc2c(c1C)c(=O)n(Cc1ccccc1)c(=O)n2CCN(C)C	–	–	–	–	–	–	·
COc1ccc(-c2csc3nc(-c4ccccc4OC)oc(=O)c23)cc1	28	–	–	–	–	–	52	Fam108b inh=85
COc1ccc(/C=N/NC(=O)c2cc(C34CC5CC(CC(C5)C3)C4)[nH]n2)cc1O	24	–	–	–	–	–	–
CCC(=O)N1CCN(c2ccc(NC(=S)NC(=O)COc3ccccc3)cc2)CC1	–	–	–	–	–	–	·
CC(C)(C)OC(=O)NNC(=O)Nc1ccccc1C(F)(F)F	–	–	–	–	–	–	·
CC(=O)c1ccc(N(CC(=O)NC2CCCCC2)C(=O)c2csnn2)cc1	–	–	–	–	–	–	·
O=c1oc(-c2ccccc2F)nc2scc(-c3ccccc3)c12	55	–	–	–	–	–	54	Fam108b inh=80
Cc1c(Cl)cccc1NS(=O)(=O)c1ccc2c(c1)C1C=CCC1C(c1ccc(C(=O)O)cc1)N2 (stereo not given)	34	–	–	–	–	–	33	Fam108b inh=–
Cc1ncc([N+](=O)[O-])n1CC(=O)NC1CCCC1	–	–	–	–	–	–	·
O=C(CNc1ccc2ccccc2c1)N/N=C/c1cc2ccccc2nc1Cl	36.9	51.8	–	–	–	–	–
O=C1N/C(=N/O)S/C1=C/c1cccc([N+](=O)[O-])c1	–	–	–	–	–	–	·
CC1CCC2(CC1)NC(=O)N(CC(=O)Nc1ccc3[nH]c(=O)[nH]c3c1)C2=O (stereo not given)	–	–	–	–	–	–	·
NNC(=O)c1ncoc1-c1ccc(Cl)cc1	–	–	–	–	–	–	·
Cc1csc(NC(=O)c2sc3nc(-c4cccs4)ccc3c2N)n1	31	45	–	–	–	–	–
COC(=O)c1ccc(COc2ccc(/C=C(\C#N)c3nc4ccccc4[nH]3)cc2OC)o1	18.6	–	–	–	–	–	–
CCOc1ccc(C2/C(=C(/O)c3ccc4c(c3)CC(C)O4)C(=O)C(=O)N2CCCn2ccnc2)cc1OCC (stereo not given)	–	–	–	–	–	–	·
COc1ccc(O)c(/C=N/NC(=S)Nc2cccc(S(=O)(=O)N(C)C)c2)c1	37	53	–	–	–	–	–
O=C(Nc1cc(Sc2nc3ccccc3s2)cc([N+](=O)[O-])c1)c1cccc(F)c1F	19.1	–	–	–	–	–	25.4
Cc1cccc(NC(=S)N/N=C/c2c[nH]c3ccccc23)c1	22.3	38.5	–	–	–	–	–
Cc1c(O)ccc(/C=N/Nc2nc(-c3cccnc3)nc3ccccc23)c1O	39	40	–	–	–	–	+
CCOC(=O)C1CCN(C(=O)Nc2ccc3nc(-c4ccco4)c(-c4ccco4)nc3c2)CC1	34	–	–	–	–	–	40	Fam108b inh=–
CCSC1=NSC2=NC(=O)/C(=C\c3coc4ccccc4c3=O)C(=N)N12	43.5	–	–	–	–	–	46.7	Fam108b inh=–
Cc1ncc([N+](=O)[O-])n1CC(=O)Nc1ccc(OC(F)(F)Cl)cc1	–	–	–	–	–	–	·

Compound activity: PubChem, The Scripps Research Institute Molecular Screening Center
